# Measurements as given in publication PMC11484934 (Nature Communications, 2024).
# Assays:
# recombinant PGAM1 [1] = molecular target: T1, recombinant PGAM1 (Homo sapiens, UniProt P18669); assay: PGAM1 enzyme activity assay; format: biochemical; details: for effect on PGAM1 enzymatic activity: PGAM1 enzymatic assay
# recombinant human HDAC2 = recombinant human HDAC2 (Homo sapiens, UniProt Q92769); assay: Thermal shift assay with purified recombinant protein; format: binding; details: recombinant human HDAC2, FBP vs H2O, CBB staining
# Summary of the method: (§1)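 Purified recombinant human protein (0.2 μg/μL) was treated with test compound or H2O for 30 min at 25 °C. It was split into six aliquots, each heated in parallel for 3 min at its set temperature, then spun 20,000 g for 20 min at 4 °C. Supernatants were run on SDS-PAGE and stained with Coomassie blue.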
# PGM1 [2] = molecular target: T2, PGM1 (Homo sapiens, UniProt P36871); assay: as above; format: binding; details: recombinant human PGM1, FBP vs H2O, CBB staining
# T2 sequence (P36871 1-580 isoform P36871-2): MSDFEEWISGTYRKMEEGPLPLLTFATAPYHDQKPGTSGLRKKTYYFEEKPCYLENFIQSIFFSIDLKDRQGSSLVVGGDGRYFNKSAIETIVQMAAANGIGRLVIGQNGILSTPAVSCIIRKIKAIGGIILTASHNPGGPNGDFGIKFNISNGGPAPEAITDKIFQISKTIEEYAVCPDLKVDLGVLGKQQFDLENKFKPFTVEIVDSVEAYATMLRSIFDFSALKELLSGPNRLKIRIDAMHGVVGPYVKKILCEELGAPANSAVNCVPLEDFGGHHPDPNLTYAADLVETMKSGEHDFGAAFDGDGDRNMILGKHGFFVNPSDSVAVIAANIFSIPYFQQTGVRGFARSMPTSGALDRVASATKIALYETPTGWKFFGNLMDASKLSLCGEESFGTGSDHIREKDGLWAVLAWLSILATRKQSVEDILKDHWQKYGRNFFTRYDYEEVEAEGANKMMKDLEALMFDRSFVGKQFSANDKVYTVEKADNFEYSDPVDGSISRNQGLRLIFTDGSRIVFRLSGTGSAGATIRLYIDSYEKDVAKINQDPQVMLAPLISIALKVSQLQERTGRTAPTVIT
# Summary of the method: as §1
# recombinant PGAM1 [3] = molecular target: T1, recombinant PGAM1; assay: Histidine phosphorylation of recombinant PGAM1; format: biochemical; details: for PGAM1 phosphorylation / 3-pHis modification: immunoblotting and Phos-tag SDS-PAGE
# Summary of the method: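 Recombinant human PGAM1 was incubated with test compound. It was then analysed by Phos-tag SDS-PAGE or by immunoblotting with monoclonal antibodies specific for N3-phosphohistidine (3-pHis) and 1-phosphohistidine (1-pHis).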
# PGM1 [4] = molecular target: T2, PGM1; assay: Microscale thermophoresis; format: binding
# Summary of the method: (§2)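 Purified protein was labelled on lysines with a RED-NHS dye. It was mixed with test compound in 50 mM Tris-HCl pH 7.5, 100 mM NaCl, 0.05% Tween-20 and incubated 30 min at room temperature in the dark. The mix was loaded into capillaries for microscale thermophoresis on a Monolith NT.115.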
# recombinant human RAN = assay: Thermal shift assay with purified recombinant protein; format: binding; details: FBP vs H2O, CBB staining
# Summary of the method: as §1
# [5] = molecular target: Flag-tagged PGAM1 in HEK293T cells (Homo sapiens, UniProt P18669); format: cell-based; details: 30 min, glucose-free medium
# sgPGAM1 HepG2 cells = assay: Cell viability / proliferation assay; format: cell-based, human; details: sgPGAM1 HepG2, FBP 10 mM, 24 h, glucose-free medium
# Summary of the method: (§3)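 HepG2 cells (5000/well) were allowed to adhere overnight. They were exposed 24 h to a dilution series of test compound in glucose-free or 5 mM glucose medium, or to derivatives in 25 mM glucose medium for 24 h or 48 h. Viability was read by CCK8 colorimetry. PGAM1-knockout cells were made with a LentiCRISPR v2 sgRNA (HEK293T-packaged lentivirus, polybrene 10 µg/mL for 24 h) and selected with puromycin.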
# PGAM1-H11A = molecular target: T3, PGAM1-H11A (Homo sapiens, UniProt P18669, H11A); assay: PGAM1 enzyme activity assay, H11A mutant; format: biochemical
# T3 sequence (P18669 1-254 H11A): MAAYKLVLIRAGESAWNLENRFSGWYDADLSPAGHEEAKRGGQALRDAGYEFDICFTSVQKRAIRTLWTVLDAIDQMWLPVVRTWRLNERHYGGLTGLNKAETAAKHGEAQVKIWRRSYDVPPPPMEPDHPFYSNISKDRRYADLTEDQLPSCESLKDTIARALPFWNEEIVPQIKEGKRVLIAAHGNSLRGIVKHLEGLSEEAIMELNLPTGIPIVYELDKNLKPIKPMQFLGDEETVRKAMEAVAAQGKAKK
# PMM2 [6] = molecular target: T4, PMM2 (Homo sapiens, UniProt O15305); assay: Thermal shift assay with purified recombinant protein; format: binding; details: recombinant human PMM2, FBP vs H2O, CBB staining
# T4 sequence (O15305 1-246): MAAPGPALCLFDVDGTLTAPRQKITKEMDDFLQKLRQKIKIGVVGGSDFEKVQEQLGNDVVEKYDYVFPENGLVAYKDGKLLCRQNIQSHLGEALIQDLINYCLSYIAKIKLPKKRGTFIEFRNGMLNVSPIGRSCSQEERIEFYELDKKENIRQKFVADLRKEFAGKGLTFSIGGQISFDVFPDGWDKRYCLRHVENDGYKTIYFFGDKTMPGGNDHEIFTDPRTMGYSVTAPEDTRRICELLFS
# Summary of the method: as §1
# HepG2 cells [7] = assay: LC-MS/MS detection of 3-PG and 2-PG; format: cell-based, human; details: 10 mM FBP, 30 min
# Summary of the method: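 HepG2 cells (2 × 10^6/well, triplicates) were treated with 10 mM test compound for 0.5 h in 5 mM glucose, or H2O as control. Cells were extracted in cold 80% MeOH and analysed by HILIC LC-MS/MS in negative mode. The 3-PG and 2-PG fraction came from the m/z 97/(79 + 97) fragment ratio against standard-mixture curves. Values were scaled to the WT total mono-PG concentration.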
# sgCTRL HepG2 cells [8] = assay: Lactate production, sgCTRL HepG2 cells; format: cell-based, human; details: FBP 10 mM, 30 min
# Summary of the method: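 HepG2 cells were cultured overnight in 96 wells, then treated with H2O or 10 mM test compound for 0.5 h, or with H2O or 1 mM derivative for 24 h. Lactate in the culture medium was measured with a lactate assay kit.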
# recombinant human PRPS1 = assay: Thermal shift assay with purified recombinant protein; format: binding; details: recombinant human PRPS1, FBP vs H2O, CBB staining
# Summary of the method: as §1
# sgCTRL HepG2 cells [9] = assay: Glucose consumption, sgCTRL HepG2 cells; format: cell-based, human; details: FBP 10 mM, 30 min
# Summary of the method: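 HepG2 cells were cultured overnight in 96 wells, then treated with H2O or 10 mM test compound for 0.5 h, or with H2O or 1 mM derivative for 24 h. Glucose consumption from the culture medium was measured with a glucose oxidase kit.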
# PMM2 [10] = molecular target: T4, PMM2; assay: PMM2 enzyme activity assay; format: biochemical
# recombinant human OXSR1 = recombinant human OXSR1 (Homo sapiens, UniProt O95747); assay: Thermal shift assay with purified recombinant protein; format: binding; details: recombinant human OXSR1, FBP vs H2O, CBB staining
# Summary of the method: as §1
# PMM2 [11] = molecular target: T4, PMM2; assay: Microscale thermophoresis; format: binding
# Summary of the method: as §2
# HepG2 cells [12] = assay: LC-MS/MS quantification of intracellular FBP concentrations; format: cell-based, human; details: HepG2 cells treated with 10 mM FBP, 30 min
# Summary of the method: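 HepG2 cells (2 × 10^6/well, triplicates) were allowed to adhere overnight. They were treated 0.5 h with 10 mM test compound or H2O in 5 mM or 25 mM glucose medium. After PBS washes, cells were extracted in cold 80% MeOH containing 13C6-labelled internal standard (0.1 µg/mL), centrifuged and dried. Extracts were run by HILIC (BEH Amide) LC-MS/MS in negative mode, 10 mM NH4HCO3/MeCN.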
# PGM1 [13] = molecular target: T2, PGM1; assay: PGM1 enzyme activity assay; format: biochemical
# recombinant human GAPDH = recombinant human GAPDH (Homo sapiens, UniProt P04406); assay: Thermal shift assay with purified recombinant protein; format: binding; details: FBP vs H2O, CBB staining
# Summary of the method: as §1
# HepG2 cells [14] = assay: Cell viability / proliferation assay; format: cell-based, human; details: sgCTRL HepG2, FBP 10 mM, 24 h, glucose-free medium
# Summary of the method: as §3
# recombinant PGAM1 [15] = molecular target: T1, recombinant PGAM1; assay: Microscale thermophoresis; format: binding
# Summary of the method: as §2
# T1 sequence (P18669 whole entry): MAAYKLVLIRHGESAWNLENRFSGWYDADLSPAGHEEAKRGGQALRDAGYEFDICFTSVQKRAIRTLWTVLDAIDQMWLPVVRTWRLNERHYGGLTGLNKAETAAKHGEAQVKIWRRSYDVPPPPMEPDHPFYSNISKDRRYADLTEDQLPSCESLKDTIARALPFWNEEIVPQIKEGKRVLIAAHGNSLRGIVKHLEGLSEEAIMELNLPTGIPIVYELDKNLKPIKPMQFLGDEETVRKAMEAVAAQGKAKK
# Chain of Flag-tagged PGAM1 in HEK293T cells (P18669 whole entry): as above
# Chain of recombinant human GAPDH (P04406 43-335): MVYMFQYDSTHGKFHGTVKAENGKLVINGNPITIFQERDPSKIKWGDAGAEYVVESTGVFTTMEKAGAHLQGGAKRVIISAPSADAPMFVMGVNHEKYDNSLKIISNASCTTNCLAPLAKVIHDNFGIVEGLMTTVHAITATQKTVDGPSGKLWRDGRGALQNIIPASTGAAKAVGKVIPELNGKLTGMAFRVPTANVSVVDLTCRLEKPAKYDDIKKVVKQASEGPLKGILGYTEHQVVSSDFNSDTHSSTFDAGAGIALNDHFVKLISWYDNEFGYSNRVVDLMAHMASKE
# Chain of recombinant human HDAC2 (Q92769 whole entry): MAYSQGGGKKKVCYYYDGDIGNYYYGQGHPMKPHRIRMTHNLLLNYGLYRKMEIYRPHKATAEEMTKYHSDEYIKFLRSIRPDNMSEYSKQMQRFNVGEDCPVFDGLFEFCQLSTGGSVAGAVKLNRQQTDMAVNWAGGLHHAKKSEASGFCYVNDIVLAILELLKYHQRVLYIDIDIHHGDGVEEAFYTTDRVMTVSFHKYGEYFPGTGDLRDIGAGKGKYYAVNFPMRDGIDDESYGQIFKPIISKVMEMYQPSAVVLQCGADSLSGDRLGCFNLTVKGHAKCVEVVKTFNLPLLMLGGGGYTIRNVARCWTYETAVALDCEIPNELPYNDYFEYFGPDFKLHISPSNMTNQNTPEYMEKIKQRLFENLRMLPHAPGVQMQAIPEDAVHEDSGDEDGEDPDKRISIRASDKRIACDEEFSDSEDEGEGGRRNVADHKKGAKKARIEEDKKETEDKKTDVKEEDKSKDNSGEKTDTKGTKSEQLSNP
# Chain of recombinant human OXSR1 (O95747 whole entry): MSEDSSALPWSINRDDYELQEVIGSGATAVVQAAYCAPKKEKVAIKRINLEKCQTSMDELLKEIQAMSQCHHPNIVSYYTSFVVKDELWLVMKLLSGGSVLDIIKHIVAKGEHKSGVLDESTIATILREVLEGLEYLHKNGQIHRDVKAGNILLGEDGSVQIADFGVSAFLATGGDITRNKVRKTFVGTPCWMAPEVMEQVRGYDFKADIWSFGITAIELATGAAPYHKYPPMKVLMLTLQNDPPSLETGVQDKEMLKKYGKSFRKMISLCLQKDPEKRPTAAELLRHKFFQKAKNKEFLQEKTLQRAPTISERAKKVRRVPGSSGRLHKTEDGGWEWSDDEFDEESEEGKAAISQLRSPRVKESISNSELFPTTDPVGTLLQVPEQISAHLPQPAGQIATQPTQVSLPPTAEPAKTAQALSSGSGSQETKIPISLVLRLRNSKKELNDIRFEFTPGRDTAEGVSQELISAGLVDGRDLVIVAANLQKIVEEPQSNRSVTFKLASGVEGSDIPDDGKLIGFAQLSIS
compound,measurement,setting,value
"O=C(COP(=O)(O)O)[C@@H](O)[C@H](O)[C@H](O)COP(=O)(O)O [FBP, fructose-1,6-bisphosphate]",EC50,recombinant PGAM1 [1],480 µM
same,effect on PGAM1 enzymatic activity,recombinant PGAM1 [1],could activate the enzyme
same,thermal stability of recombinant protein,recombinant human HDAC2,reduced
same,thermal stability of recombinant protein,PGM1 [2],increased
same,concentration able to phosphorylate PGAM1,"recombinant PGAM1 [3]; concentration-dependent immunoblotting, recombinant PGAM1",1 mM
same,PGAM1 phosphorylation / 3-pHis modification,recombinant PGAM1 [3]; recombinant PGAM1,act as a phosphate donor to form 3-pHis modification
same,time after which 3-pHis modification decayed,recombinant PGAM1 [3]; time-dependent PGAM1 histidine phosphorylation,> 4 h
same,Kd,PGM1 [4],235 µM
same,thermal stability of recombinant protein,recombinant human RAN,reduced
same,histidine phosphorylation of Flag-tagged PGAM1 in living cells,[5],Dose-dependent histidine phosphorylation
same,effect on cell proliferation in PGAM1-knockout cells,sgPGAM1 HepG2 cells,abolished
same,activation effect towards PGAM1-H11A mutant,PGAM1-H11A,lost its activation effect
same,thermal stability of recombinant protein,PMM2 [6],increased
same,2-PG/3-PG ratio,HepG2 cells [7],significant increased
same,lactate production,sgCTRL HepG2 cells [8],significant increases
same,thermal stability of recombinant protein,recombinant human PRPS1,increased
same,glucose consumption,sgCTRL HepG2 cells [9],significant increases
same,IC50,PMM2 [10],7910 µM
same,thermal stability of recombinant protein,recombinant human OXSR1,reduced
same,Kd,PMM2 [11],247 µM
same,intracellular FBP concentration after exogenous treatment,HepG2 cells [12],1.435 ± 0.062 mM
same,IC50,PGM1 [13],2790 µM
same,thermal stability of recombinant protein,recombinant human GAPDH,increased
same,cell proliferation,HepG2 cells [14],significantly upregulated
same,Kd,recombinant PGAM1 [15],166 µM
"O=P(O)(O)O[C@H]1O[C@H](CO)[C@@H](O)[C@H](O)[C@H]1O [G1P, α-D-glucose-1-phosphate]",effect on PGAM1 enzymatic activity,recombinant PGAM1 [1],did not regulate the enzymatic activity
"C=C(OP(=O)(O)O)C(=O)O [PEP, phosphoenolpyruvate, reference compound]",PGAM1 phosphorylation / 3-pHis modification,recombinant PGAM1 [3]; recombinant PGAM1,weak phosphorylation
D-glucose-6-phosphate [G6P],effect on PGAM1 enzymatic activity,recombinant PGAM1 [1],did not regulate the enzymatic activity
D-mannose-6-phosphate [M6P],effect on PGAM1 enzymatic activity,recombinant PGAM1 [1],did not regulate the enzymatic activity
fructose-1-phosphate [F1P],effect on PGAM1 enzymatic activity,recombinant PGAM1 [1],did not regulate the enzymatic activity
fructose-6-phosphate [F6P],effect on PGAM1 enzymatic activity,recombinant PGAM1 [1],did not regulate the enzymatic activity
